Series [1] can be described thus: Water solubility (solubility in mol/L). The class given is ADME. The following applies: read-out: S.
Series [2] has as its system Ehrlich. Kind of series: Compound was evaluated for the inhibition of DNA synthesis in Ehrlich Ascites tumor cells by irradiation (365 nm) at 1.9 x 10 e-5M. It counts as functional. An outline of the steps: (§1)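 Ehrlich ascites cells, 2×10^7 cells/mL in Hank's solution, on ice with 1.9×10^-5 M compound, irradiated by HPW 125 lamp at 20 cm (2.02×10^16 quanta/s). Then 2×10^6 cells pulsed 15 min at 37 °C with 1 μCi [3H]thymidine (DNA) or [3H]uridine (RNA). TCA-insoluble counts as % of untreated. Each dose at least in duplicate. D50 = UV dose giving 50% inhibition.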

The subject of series [3] is Ehrlich. Kind of series: Compound was evaluated for the inhibition of RNA synthesis in Ehrlich Ascites tumor cells by irradiation (365 nm) at 1.9 x 10 e-5M. The class given is functional. An outline of the steps: as §1
In series [4] the test system is Nucleic Acid. Kind of series: (§2) Compound was evaluated for association constant in the calf thymus DNA. It counts as functional. The following applies: Bos taurus. In outline: (§3)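 Equilibrium dialysis at 25 ± 0.05 °C in the dark, 12 h with shaking, across a cellophane membrane. Tritiated angelicin at slightly below its water solubility in 0.02 M NaCl with 1 mM EDTA, against DNA at 3×10^-3 to 3×10^-4 M. Both phases counted by scintillation to give r and c. K and n fitted iteratively to the McGhee–von Hippel equation.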

Series [5] concerns Nucleic Acid. Kind of series: Compound was evaluated for rate constant in the calf thymus DNA. It counts as functional. The following applies: Bos taurus. In outline: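 DNA at 2.3×10^-3 M in 2×10^-3 M NaCl and 1×10^-3 M EDTA with 3×10^-5 M labeled furocoumarin. Irradiated at 365 nm, 1.07×10^16 quanta s^-1 mL^-1, for increasing times in a thermostatted bath. Complexed fraction at time 0 taken from dialysis at 2 mM NaCl with ligand:nucleotide 1:76.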

Series [6] has as its system Nucleic Acid. The series is described as §2. The class given is nucleic-acid assay. The following applies: Bos taurus. In outline: as §3

In brackets after ≈: the same amount, converted by molar mass.

For `Cc1cc2c(cc(C)c3ccc(=O)oc32)o1`, in series [1], the solubility came out at 3 µg/mL (≈ 14 µM). Moreover, the D50 in series [2] worked out at 1.38e+19 quanta; in series [3], 6.6e+18 quanta. In series [4], this compound yielded a K of 1750. For the same compound, the Rate constant in series [5] came to 0.027 min⁻¹.

`O=c1ccc2ccc3occc3c2o1` [ANGELICIN]: the solubility in series [1] worked out at 20 µg/mL (≈ 107 µM). Also, the values for the D50 in series [2] and in series [3] were 2.5e+19 quanta and 2.33e+19 quanta, respectively. This compound gave a K in series [4] of 560. The Rate constant in series [5] was 0.011 min⁻¹.

Turning to `Cc1cc2c(ccc3ccc(=O)oc32)o1`, the solubility in series [1] came out at 12 µg/mL (≈ 59.9 µM). The D50 in series [2] is 1.66e+19 quanta; in series [3], 1.74e+19 quanta. This compound also came in with a K in series [4] of 1200. This compound also showed a Rate constant in series [5] of 0.021 min⁻¹.

On to `Cc1cc(=O)oc2c1ccc1occc12`, for which, in series [1], the solubility was 4 µg/mL (≈ 20 µM). The D50 in series [2] amounted to 2.4e+19 quanta; in series [3] it was 1.81e+19 quanta. The same compound gave a K in series [4] of 1400. The Rate constant in series [5] is 0.016 min⁻¹.

In the case of `Cc1cc2occc2c2oc(=O)ccc12`, in series [1], the solubility is 4.5 µg/mL (≈ 22.5 µM). The D50 in series [2] is 9.1e+18 quanta; in series [3], 8.3e+18 quanta. The K in series [4] turned out to be 1560. Moreover, the Rate constant in series [5] was determined as 0.034 min⁻¹.

Take `O=c1ccc2cc3ccoc3cc2o1` [PSORALEN]: the D50 in series [2] was found to be 9.1e+18 quanta; in series [3] it was 1.4e+19 quanta.

Turning to `Cc1cc2c(ccc3c(C)cc(=O)oc32)o1`, the D50 worked out at 1.09e+19 quanta in series [2] and 1.35e+19 quanta in series [3]. For the same compound, the K in series [6] was 1450.

For the origin of these results see ChEMBL document CHEMBL1121655, “Methylangelicins: new potential agents for the photochemotherapy of psoriasis. Structure-activity study on the dark and photochemical interactions with DNA” (J Med Chem, 1981).
